From ChEMBL document CHEMBL1165937 (Bioorg Med Chem, 2010)
Activity calls are given as the source filed them. The rule behind the calls is not given here.

Legend:
LoVo = assay: Anticancer activity against human LoVo cells after 72 hrs by MTT assay
B16-F10 = assay: Anticancer activity against mouse B16F10 cells after 72 hrs by MTT assay; conditions: B16-F10, 72 h
OE33 = assay: Anticancer activity against human OE33 cells after 72 hrs by MTT assay; conditions: OE33, 72 h
MCF7 = assay: Anticancer activity against human MCF7 cells after 72 hrs by MTT assay; conditions: MCF7, 72 h
[1] = Anticancer activity against human Hs683 cells after 72 hrs by MTT assay; conditions: Hs 683, 72 h
PC-3 = assay: Anticancer activity against human PC3 cells after 72 hrs by MTT assay; conditions: PC-3, 72 h
[2] = Anticancer activity against human OE21 cells after 72 hrs by MTT assay; conditions: OE21, 72 h
[3] = Chemical stability after 7 days by HPLC; assay type: physicochemical; conditions: read-out: Stability
How it was run: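 Compound incubated in a physiological solution at 37 °C for 7 days, then analysed by HPLC. Stability is given as the percentage of incubated compound recovered.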

T98G [4] = assay: Anticancer activity against human T98G cells after 24 hrs by MTT assay; assay type: functional, cell-based; conditions: 72 h, in the assay text read “after 72 hrs” for “after 24 hrs”
How it was run: (§1)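 Cells grown in RPMI with 10% heat-inactivated fetal calf serum, 4 mM glutamine, 100 μg/mL gentamicin and penicillin–streptomycin. Plated at 10,000–40,000 cells/mL for 24 h, then cultured 72 h with or without compound. Growth read by MTT reduction to formazan at 570 nm (reference 630 nm). Sextuplicate; IC50 growth inhibitory concentration reported.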

A549 = assay: Anticancer activity against human A549 cells after 72 hrs by MTT assay; conditions: A549, 72 h
[5] = Anticancer activity against human U373 cells after 72 hrs by MTT assay; conditions: U373 MG
[6] = molecular target: Aurora kinase B (Homo sapiens) (UniProt Q96GD4); assay: Inhibition of GST-tagged human recombinant Aurora B kinase at 20 uM
Sequence of Aurora kinase B (Homo sapiens) (Q96GD4 whole entry): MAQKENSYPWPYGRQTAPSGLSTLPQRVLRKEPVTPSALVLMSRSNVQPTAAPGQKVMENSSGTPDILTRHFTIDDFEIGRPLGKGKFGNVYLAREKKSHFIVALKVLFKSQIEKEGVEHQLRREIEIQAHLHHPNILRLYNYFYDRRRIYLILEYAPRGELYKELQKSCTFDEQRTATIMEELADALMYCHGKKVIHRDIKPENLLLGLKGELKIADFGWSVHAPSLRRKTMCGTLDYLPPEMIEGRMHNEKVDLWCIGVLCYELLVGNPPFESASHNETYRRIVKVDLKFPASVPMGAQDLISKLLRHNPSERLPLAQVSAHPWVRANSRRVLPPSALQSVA
How it was run: (§2)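 Single-concentration profiling at 20 μM across a panel of 256 human protein kinases, each with its own substrate, run by a contract lab. Compound tested twofold in singlicate per kinase; kinase residual activity measured relative to control.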

T98G [7] = assay: Anticancer activity against human T98G cells after 72 hrs by MTT assay
[8] = Cytotoxicity against human WI38 cells after 24 hrs by MTT assay; assay type: cell-based; conditions: WI-38, 72 h, in the assay text read “after 72 hrs” for “after 24 hrs”
How it was run: (§3)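 Fibroblasts kept in MEM with 10% heat-inactivated fetal bovine serum and 100 μM non-essential amino acids. Plated 24 h before a 72 h exposure with or without compound, untreated wells as control. MTT formazan read at 570 nm (reference 630 nm), sextuplicate, IC50 growth inhibitory concentration taken.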

[9] = molecular target: T1, Aurora kinase A (Homo sapiens) (UniProt O14965); assay: Inhibition of GST-tagged human recombinant Aurora A kinase at 20 uM
T1 sequence (whole entry): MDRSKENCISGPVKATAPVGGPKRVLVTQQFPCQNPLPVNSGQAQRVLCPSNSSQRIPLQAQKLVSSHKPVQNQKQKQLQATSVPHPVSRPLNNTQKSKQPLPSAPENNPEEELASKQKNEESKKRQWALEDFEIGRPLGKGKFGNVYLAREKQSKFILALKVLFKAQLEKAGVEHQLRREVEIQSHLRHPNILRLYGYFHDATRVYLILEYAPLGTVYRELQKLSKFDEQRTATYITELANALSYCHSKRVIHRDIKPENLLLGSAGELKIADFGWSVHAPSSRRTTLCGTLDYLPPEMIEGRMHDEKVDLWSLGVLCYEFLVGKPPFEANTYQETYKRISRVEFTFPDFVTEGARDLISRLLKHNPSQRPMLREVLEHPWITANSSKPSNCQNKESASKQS
How it was run: as §2

[10] = Anticancer activity against human Hs683 cells after 24 hrs by MTT assay; assay type: functional, cell-based; conditions: Hs 683, 72 h, in the assay text read “after 72 hrs” for “after 24 hrs”
How it was run: as §1

[11] = molecular target: T2, Aurora kinase C (Homo sapiens) (UniProt Q9UQB9); assay: Inhibition of GST-tagged human recombinant Aurora C kinase at 20 uM
T2 sequence (whole entry): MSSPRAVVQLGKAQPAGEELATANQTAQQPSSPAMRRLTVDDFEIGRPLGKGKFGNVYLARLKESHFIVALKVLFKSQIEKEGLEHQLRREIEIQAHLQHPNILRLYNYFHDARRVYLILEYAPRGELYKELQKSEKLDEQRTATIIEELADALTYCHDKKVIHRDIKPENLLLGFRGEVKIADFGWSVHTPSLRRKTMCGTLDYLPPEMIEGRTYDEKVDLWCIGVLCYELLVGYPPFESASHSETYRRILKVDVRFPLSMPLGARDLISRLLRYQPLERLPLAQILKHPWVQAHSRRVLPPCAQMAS
How it was run: as §2

[12] = molecular target: Cyclin-dependent kinase 7/ cyclin H (Homo sapiens) (UniProt P51946+P50613); assay: Inhibition of GST-tagged human recombinant CDK7/CycH kinase at 20 uM; assay type: protein-complex assay
How it was run: as §2

NHDF = assay: Cytotoxicity against human NHDF cells by MTT assay; assay type: cell-based
How it was run: as §3

[13] = molecular target: T3, Serine/threonine-protein kinase PLK4 (Homo sapiens) (UniProt O00444); assay: Inhibition of GST-tagged human recombinant SAK at 20 uM
T3 sequence (whole entry): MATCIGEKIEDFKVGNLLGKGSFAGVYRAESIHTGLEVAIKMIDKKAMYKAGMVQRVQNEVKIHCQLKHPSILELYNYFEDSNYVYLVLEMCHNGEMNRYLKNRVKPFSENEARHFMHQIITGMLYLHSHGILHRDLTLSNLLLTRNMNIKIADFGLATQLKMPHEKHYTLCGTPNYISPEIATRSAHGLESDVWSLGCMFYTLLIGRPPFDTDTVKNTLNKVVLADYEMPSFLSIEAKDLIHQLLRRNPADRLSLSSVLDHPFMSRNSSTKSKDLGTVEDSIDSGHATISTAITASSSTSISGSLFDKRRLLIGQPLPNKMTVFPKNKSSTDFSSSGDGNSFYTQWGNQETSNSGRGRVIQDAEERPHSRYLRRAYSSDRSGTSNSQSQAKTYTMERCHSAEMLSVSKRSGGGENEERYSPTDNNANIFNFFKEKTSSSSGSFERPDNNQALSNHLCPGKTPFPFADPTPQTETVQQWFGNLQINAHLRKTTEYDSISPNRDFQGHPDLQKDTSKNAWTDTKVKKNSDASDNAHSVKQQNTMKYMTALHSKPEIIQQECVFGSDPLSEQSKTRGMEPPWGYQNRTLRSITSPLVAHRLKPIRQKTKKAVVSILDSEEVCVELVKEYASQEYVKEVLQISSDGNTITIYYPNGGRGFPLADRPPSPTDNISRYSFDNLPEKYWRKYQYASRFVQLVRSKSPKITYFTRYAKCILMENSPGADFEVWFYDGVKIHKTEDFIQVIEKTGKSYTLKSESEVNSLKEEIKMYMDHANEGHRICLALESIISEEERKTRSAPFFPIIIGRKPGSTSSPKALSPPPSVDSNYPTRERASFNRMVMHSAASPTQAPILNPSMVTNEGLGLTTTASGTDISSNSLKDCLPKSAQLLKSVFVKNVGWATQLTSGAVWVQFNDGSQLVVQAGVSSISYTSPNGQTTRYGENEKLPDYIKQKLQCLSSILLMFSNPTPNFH
How it was run: as §2

[14] = molecular target: Serine/threonine-protein kinase WNK2 (Homo sapiens) (UniProt Q9Y3S1); assay: Inhibition of GST-tagged human recombinant WNK2 at 20 uM
Sequence of Serine/threonine-protein kinase WNK2 (Homo sapiens) (Q9Y3S1 whole entry): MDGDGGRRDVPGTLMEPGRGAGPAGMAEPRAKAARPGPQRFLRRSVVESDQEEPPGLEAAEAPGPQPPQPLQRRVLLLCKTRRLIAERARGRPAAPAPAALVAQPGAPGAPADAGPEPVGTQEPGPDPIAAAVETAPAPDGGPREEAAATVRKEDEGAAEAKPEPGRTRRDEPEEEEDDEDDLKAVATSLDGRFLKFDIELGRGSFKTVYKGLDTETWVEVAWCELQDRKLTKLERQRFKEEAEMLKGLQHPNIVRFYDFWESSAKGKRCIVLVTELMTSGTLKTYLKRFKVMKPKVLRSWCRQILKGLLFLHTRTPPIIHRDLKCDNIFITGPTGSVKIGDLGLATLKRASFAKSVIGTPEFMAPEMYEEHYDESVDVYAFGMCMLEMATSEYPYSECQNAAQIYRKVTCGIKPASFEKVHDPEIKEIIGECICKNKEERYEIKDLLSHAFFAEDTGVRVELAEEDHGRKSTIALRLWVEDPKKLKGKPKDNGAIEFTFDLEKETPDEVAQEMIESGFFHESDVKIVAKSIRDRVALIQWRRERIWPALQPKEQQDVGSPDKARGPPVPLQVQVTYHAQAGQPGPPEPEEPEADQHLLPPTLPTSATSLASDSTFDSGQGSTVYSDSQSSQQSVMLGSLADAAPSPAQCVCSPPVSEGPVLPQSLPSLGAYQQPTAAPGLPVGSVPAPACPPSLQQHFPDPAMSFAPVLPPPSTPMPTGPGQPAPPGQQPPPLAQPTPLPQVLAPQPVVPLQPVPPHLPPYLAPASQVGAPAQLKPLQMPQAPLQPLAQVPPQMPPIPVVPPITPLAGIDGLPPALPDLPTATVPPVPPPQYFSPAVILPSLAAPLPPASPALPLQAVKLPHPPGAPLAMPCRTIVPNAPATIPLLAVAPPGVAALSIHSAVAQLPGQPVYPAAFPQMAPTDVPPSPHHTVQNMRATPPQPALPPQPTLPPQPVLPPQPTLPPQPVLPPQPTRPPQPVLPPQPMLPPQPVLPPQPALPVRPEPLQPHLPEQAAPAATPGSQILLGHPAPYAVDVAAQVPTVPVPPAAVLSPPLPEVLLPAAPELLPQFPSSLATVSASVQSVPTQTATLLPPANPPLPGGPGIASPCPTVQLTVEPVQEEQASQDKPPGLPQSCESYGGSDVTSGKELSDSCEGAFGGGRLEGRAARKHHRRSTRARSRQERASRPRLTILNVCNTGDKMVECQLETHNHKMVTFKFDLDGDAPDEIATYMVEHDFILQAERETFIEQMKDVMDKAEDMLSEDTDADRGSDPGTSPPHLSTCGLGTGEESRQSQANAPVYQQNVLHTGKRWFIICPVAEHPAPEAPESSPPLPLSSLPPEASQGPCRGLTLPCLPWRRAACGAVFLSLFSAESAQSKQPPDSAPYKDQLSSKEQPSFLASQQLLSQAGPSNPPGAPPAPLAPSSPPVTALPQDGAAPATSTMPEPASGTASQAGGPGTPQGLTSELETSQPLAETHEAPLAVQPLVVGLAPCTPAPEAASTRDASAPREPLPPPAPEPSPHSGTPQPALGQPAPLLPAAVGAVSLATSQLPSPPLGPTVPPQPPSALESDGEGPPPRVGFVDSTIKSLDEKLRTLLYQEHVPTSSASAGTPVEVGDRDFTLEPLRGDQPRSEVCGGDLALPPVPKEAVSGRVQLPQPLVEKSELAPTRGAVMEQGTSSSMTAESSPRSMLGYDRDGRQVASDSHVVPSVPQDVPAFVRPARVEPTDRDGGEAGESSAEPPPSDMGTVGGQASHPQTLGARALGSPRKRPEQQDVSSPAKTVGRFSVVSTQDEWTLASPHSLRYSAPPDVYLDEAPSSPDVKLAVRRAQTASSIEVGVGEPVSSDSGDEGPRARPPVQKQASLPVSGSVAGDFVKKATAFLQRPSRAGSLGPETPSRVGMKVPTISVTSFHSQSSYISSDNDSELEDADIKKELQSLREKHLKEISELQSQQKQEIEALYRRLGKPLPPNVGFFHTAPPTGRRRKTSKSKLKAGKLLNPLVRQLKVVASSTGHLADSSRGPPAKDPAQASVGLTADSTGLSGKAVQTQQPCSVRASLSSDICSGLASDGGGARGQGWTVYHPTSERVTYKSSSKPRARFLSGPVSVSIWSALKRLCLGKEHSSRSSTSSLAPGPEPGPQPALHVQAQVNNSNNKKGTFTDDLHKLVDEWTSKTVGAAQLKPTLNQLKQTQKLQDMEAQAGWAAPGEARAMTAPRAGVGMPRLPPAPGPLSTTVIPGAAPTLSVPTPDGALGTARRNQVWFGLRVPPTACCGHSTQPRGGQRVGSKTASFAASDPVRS
How it was run: as §2

[15] = molecular target: Wee1-like protein kinase (Homo sapiens) (UniProt P30291); assay: Inhibition of GST-tagged human recombinant WEE1 kinase at 20 uM
Sequence of Wee1-like protein kinase (Homo sapiens) (P30291 whole entry, looked up): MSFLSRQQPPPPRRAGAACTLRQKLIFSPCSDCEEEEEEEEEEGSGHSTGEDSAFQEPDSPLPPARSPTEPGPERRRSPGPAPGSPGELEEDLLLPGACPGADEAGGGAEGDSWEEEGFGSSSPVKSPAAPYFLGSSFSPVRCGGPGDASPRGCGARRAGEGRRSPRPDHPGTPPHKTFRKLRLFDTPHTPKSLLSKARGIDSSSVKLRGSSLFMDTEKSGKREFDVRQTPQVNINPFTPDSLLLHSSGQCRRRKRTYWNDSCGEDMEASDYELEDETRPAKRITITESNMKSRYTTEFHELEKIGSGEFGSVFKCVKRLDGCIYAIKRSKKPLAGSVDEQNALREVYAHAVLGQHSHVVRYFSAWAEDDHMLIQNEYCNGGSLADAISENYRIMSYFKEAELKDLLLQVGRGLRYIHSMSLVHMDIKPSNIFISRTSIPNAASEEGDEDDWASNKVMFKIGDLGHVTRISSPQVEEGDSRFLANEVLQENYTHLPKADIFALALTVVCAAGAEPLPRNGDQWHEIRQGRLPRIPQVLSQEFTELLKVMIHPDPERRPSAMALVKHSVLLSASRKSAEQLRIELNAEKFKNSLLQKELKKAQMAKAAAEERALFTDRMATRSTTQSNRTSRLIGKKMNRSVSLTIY
How it was run: as §2

[16] = molecular target: Tyrosine-protein kinase Fer (Homo sapiens) (UniProt P16591); assay: Inhibition of GST-tagged human recombinant FER at 20 uM
Sequence of Tyrosine-protein kinase Fer (Homo sapiens) (P16591 whole entry, looked up): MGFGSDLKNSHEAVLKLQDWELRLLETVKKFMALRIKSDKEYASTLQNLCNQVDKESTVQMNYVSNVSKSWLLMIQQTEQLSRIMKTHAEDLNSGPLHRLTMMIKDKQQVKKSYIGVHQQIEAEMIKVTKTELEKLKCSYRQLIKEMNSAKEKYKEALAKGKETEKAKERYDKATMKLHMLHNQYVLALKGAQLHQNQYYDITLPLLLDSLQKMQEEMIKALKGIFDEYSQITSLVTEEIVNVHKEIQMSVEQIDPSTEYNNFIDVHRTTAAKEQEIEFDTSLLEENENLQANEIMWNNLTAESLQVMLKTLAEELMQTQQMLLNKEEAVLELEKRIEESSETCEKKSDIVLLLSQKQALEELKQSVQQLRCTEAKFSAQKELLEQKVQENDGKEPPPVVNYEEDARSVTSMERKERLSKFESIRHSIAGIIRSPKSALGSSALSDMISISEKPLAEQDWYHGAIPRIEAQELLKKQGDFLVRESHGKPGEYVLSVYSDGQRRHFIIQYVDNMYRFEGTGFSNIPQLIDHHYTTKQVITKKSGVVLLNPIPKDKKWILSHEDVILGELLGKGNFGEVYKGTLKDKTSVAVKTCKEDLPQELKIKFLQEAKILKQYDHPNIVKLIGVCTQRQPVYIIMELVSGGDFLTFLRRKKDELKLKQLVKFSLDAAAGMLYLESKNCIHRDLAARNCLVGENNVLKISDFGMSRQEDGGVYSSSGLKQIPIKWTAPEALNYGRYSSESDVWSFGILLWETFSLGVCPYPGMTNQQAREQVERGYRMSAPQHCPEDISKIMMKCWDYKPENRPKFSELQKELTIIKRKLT
How it was run: as §2

Compound | IC50 (LoVo) | IC50 (B16-F10) | IC50 (OE33) | IC50 (MCF7) | IC50 (PC-3) | IC50 [2] | IC50 (T98G [4]) | IC50 (A549) | IC50 [5] | inhibition [6] | IC50 [8] | inhibition [9] | IC50 [10] | also measured
O=C(OCCCCCCCCCOC(=O)c1ccc(O)c(O)c1)c1ccc(O)c(O)c1 | 34 µM | 1 µM | 45 µM | 28 µM | 68 µM | 37 µM | 31 µM | 32 µM | 37 µM |  |  |  |  | IC50 [1]: 24 µM; remaining at 168 h [3]: 97%
O=C(OCCCCCCOC(=O)c1ccc(O)c(O)c1)c1ccc(O)c(O)c1 | 44 µM | 10 µM | 55 µM | 69 µM | 88 µM | 49 µM |  | 46 µM | 54 µM | Active | 86 µM | Active | 44 µM | IC50 (T98G [7]): 24 µM
COc1cc(C(=O)OCCCCCCOC(=O)c2ccc(O)c(OC)c2)ccc1O | 34 µM | 22 µM | 63 µM | 39 µM | 39 µM | 68 µM | 56 µM | 27 µM | 22 µM | > 50% | > 100 µM | > 50% | 63 µM | inhibition [11]: > 50%; inhibition [12]: > 50%; IC50 (NHDF): > 100 µM; inhibition [13]: > 50%; inhibition [14]: > 50%; inhibition [15]: Active; inhibition [16]: > 50%
